b-catenin transl = alters nuclear translocation of beta-catenin in HeLa cells | nuclear translocation activity, % at 5 µM | immunofluorescence imaging | 0.3% of 190,000 active;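 active means nuclear translocation activity above 50% at 5 µM, with a well cell count of 50 or more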;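 further: per-cell ratio of nuclear to cytoplasmic median beta-catenin stain intensity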
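Test system: human HeLa cell line; Doses: 5 µM primary, 0.02–20 µM confirmation; Incubation: 24 h compound exposure, 37°C; Detection: beta-catenin immunofluorescence imaging with DAPI; Read-out: beta-catenin nuclear/cytoplasmic ratio, % activation.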
APP transl inh = APP translation inhibition; inhibition, % at 2 µM; 0.82% of 190,000 active; SH-SY5Y APP 5'UTR-luciferase reporter, luminescence;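 active means inhibition above a set limit, derived from the sample mean plus 3 SD, cut at about 45% in these data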
MT stabilize HCS = microtubule stabilization, imaging screen; HeLa tubulin immunostaining HCS, 24 h; share of cells brighter than vehicle mean+2SD; % tubulin-high responders, % at 10 µM; 0.83% of 200,000 active; AID 2205;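 active means plate Z-score above 3 for both tubulin-high and condensed-nucleus cell shares, with cell loss under 80%, at 10 µM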;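 further: anti alpha tubulin signal scored within the nucleus-defined area of each cell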
BaF3 tox = parental Ba/F3 viability inhibition as JAK2V617F counter-screen; AID 1486; inhibition, % at 5.6 µM; CellTiter-Glo ATP luminescence; 1.1% of 220,000 active;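 active means inhibition above a per-campaign cutoff, the mean inhibition of all tested compounds plus 3 SD, cut at about 27% in these data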
IEC-6 cytotox = kills IEC-6 intestinal cells in KLF5 counter-screen. IEC-6 cytotoxicity, luminescence viability. inhibition, % at 5 µM. 0.78% of 290,000 active. AID 1825; in the data active means inhibition above about 22%
Ba/F3 V617F tox = lowers viability of Ba/F3 cells expressing EpoR and JAK2V617F; ATP luminescence; inhibition, % at 5.6 µM; 1.1% of 220,000 active; AID 1446;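 active means inhibition above the campaign mean plus 3 SD over all tested compounds, cut at about 24% in these data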;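 further: cytokine-independent growth of Ba/F3 cells driven by EpoR plus mutant JAK2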
Each line names hits and unclear results; the compound was inactive in the other large screens. An excerpt weighted towards active compounds, which were near 2.2% of everything screened.

COc1ccccc1N1CCN(c2nc(C)nc3c2oc2ccccc23)CC1	b-catenin transl 81.4, APP transl inh 92.6, MT stabilize HCS 20.5, BaF3 tox 71.2, IEC-6 cytotox 79.9, Ba/F3 V617F tox 64.8
Oc1ccc(-c2nc(-c3ccc(O)c(O)c3)cs2)cc1	b-catenin transl 66.4, APP transl inh 93.6, MT stabilize HCS 14.6, BaF3 tox 81.0, Ba/F3 V617F tox 88.3
COc1ccc(Nc2nc3cc(C)ccc3cc2C#N)c(OC)c1	APP transl inh 92.1, MT stabilize HCS 21.2
COc1ccc(N2CCN(C(=O)c3cc(=O)c4cc(C)c(C)cc4o3)CC2)cc1	none (no result: b-catenin transl, APP transl inh, MT stabilize HCS, BaF3 tox, Ba/F3 V617F tox)
Cc1ccc(C2CC(c3ccccc3)=NN2C(=S)Nc2ccccc2)o1 (centres undefined)	MT stabilize HCS 50 (no result: b-catenin transl)
CC[n+]1cccc(-c2nc3ccccc3s2)c1	BaF3 tox 44.0, Ba/F3 V617F tox 33.7 (no result: b-catenin transl)
CN(C)c1cccc(C(=O)N2CCCC(C(=O)c3cc(F)ccc3F)C2)c1 (centres undefined)	none
O=C1/C(=C/c2cccc([N+](=O)[O-])c2)CCc2ccccc21	none
CSC1=NC(C(Cl)(Cl)Cl)N=C(c2ccc(C)cc2)N1 (centres undefined)	b-catenin transl 108, APP transl inh 71, BaF3 tox 64, IEC-6 cytotox 58, Ba/F3 V617F tox 83
CCOC(=O)N1CCC(N(CCN(C)C)C(=S)Nc2ccc(Oc3ccccc3)cc2)CC1	none
CC(C)C(c1nnnn1C1CCCC1)N1CCc2ccccc21 (centres undefined)	none
COCCCNC1=C(Cl)C(=O)c2ccccc2C1=O	none (no result: APP transl inh, MT stabilize HCS)
Cc1ccnc(NC(=O)c2ccc([N+](=O)[O-])o2)c1	none
CCc1nn(CC(=O)NCCC2=CCCCC2)c(=O)c2cc3cc(F)ccc3n12	none (no result: b-catenin transl, APP transl inh, MT stabilize HCS, BaF3 tox, Ba/F3 V617F tox)
Cc1ccccc1N=C1c2ccccc2C(=O)C1[N+](=O)[O-] (centres undefined)	none
CC(C)c1ccc(NC(=O)C2CSC3(C)CCC(=O)N23)cc1 (centres undefined)	none (no result: b-catenin transl, APP transl inh, MT stabilize HCS, BaF3 tox, Ba/F3 V617F tox)
CC(=O)c1ccc(N2CCN(C(=S)Nc3cccc(F)c3)CC2)cc1	BaF3 tox 30.3, Ba/F3 V617F tox 41.4
O=[N+]([O-])c1ccc(C[n+]2cccc3ccc4cccnc4c32)cc1	BaF3 tox 76.0, Ba/F3 V617F tox 59.7
Clc1cccc(Cl)c1COc1ccccc1CNn1cnnc1	MT stabilize HCS 22.5
Cc1ccc(-c2cc(C(=O)Nc3cc(C)on3)c3ccccc3n2)cc1	none
O=[N+]([O-])c1ccc(N=Nc2ccc(O)cc2O)cc1	MT stabilize HCS 22.0 (no result: b-catenin transl)
COc1ccc(CN(C)C(=S)Nc2ccc(Cl)cc2)cc1	BaF3 tox 36.0, Ba/F3 V617F tox 39.3
CO/N=C/C(=N\Nc1ccc(OC)cc1)C(=O)c1ccc(OC)cc1	MT stabilize HCS 53.5 (no result: b-catenin transl)
CCCn1c(NCc2ccco2)nc2c1c(=O)n(C)c(=O)n2C	none
CCCCCCCc1c(O)nc(SCC(=O)O)[nH]c1=O	none (no result: APP transl inh, MT stabilize HCS)
Cc1conc1NC(c1cccs1)c1ccc2cccnc2c1O (centres undefined)	BaF3 tox 83, Ba/F3 V617F tox 97
Cc1ccc(C)c(-c2cc(C(=O)Nc3sc(C)c(C)c3C(N)=O)c3ccccc3n2)c1	none
COc1ccc(N2CCc3c(C)nc4c(OC)cc(OC)cc4c32)cc1	none
COCCn1cnc2cc(C)c(C)cc21	BaF3 tox 44
Cn1cnnc1Sc1nc([N+](=O)[O-])nn1C	none
CCOC(=O)C(=NC(C)CC)NNc1cccc(C(F)(F)F)c1 (centres undefined)	none
O=c1[nH]cnc2c1ncn2[C@@H]1O[C@H](CO)[C@@H](O)[C@H]1O	none (no result: b-catenin transl)
COc1ccc(C(=O)Nc2cccc(OC(=O)c3ccc(C)c(C)c3)c2)cc1	MT stabilize HCS 21.6
CC(C(=O)c1ccc(-c2ccccc2)cc1)[n+]1ccccc1 (centres undefined)	BaF3 tox 63.6, Ba/F3 V617F tox 47.0
COC(CNC(=O)CCc1c(C)nc2c(-c3ccc(F)cc3)c(C)nn2c1C)OC	APP transl inh 55
Fc1ccc(N2CCN(Cc3cn[nH]c3-c3ccccc3)CC2)cc1	none (no result: APP transl inh, MT stabilize HCS)
C(=N\Nc1nc(Nc2ccccc2)nc(Nc2ccccc2)n1)/c1cccnc1	IEC-6 cytotox 28.6
CCOC(=O)C[N+](CC)(CC)CC#Cc1ccccc1	none
NS(=O)(=O)c1ccc(CCNC(=O)NC2(C(F)(F)F)Oc3ccccc3O2)cc1	BaF3 tox 39, Ba/F3 V617F tox 57
CCCC(=O)N1CCN(c2ccc(NC(=S)NC(=O)c3cccc(C)c3)cc2)CC1	none
Cn1c(=O)n(C)c2cc(NS(=O)(=O)c3ccc4c(c3)CCCC4)ccc21	BaF3 tox 28, Ba/F3 V617F tox 25 (no result: b-catenin transl)
Cc1nn2c(NCCN3CCOCC3)c3c(nc2c1-c1ccccc1)CCCC3	none (no result: APP transl inh, MT stabilize HCS)
Cc1c(C(=O)N/N=C/c2ccc(N(C)C)cc2)[nH]c2ccc(Cl)cc12	APP transl inh 90
CC(C)C(=O)Nc1c2c(nc3c1CCC3)CCCC2	none
C/C=C/COC(=O)c1[nH]c2c(c1C)C(=O)CC(c1ccco1)C2 (centres undefined)	b-catenin transl 153.6, APP transl inh 94.7, BaF3 tox 78.2, IEC-6 cytotox 83.2, Ba/F3 V617F tox 78.4
Cc1ccc(NC(=S)N=Nc2c(O)n(C)c3ccc(S(=O)(=O)N4CCOCC4)cc23)cc1C	APP transl inh 70
CCOc1ccc(Br)cc1/C(C)=N\NC1=NCCN1	b-catenin transl 82, MT stabilize HCS 35
Cc1c(C(=O)N/N=C/c2ccccc2)[nH]c2ccc(Cl)cc12	b-catenin transl 56, APP transl inh 52
CCOc1ccc(Cc2nc(N)nc(N)n2)cc1	none
Oc1ccc(/C=N/N2CCN(C3c4ccccc4-c4ccccc43)CC2)cc1	none (no result: APP transl inh, MT stabilize HCS)
COc1cc(OC)cc(-c2nc3nc(C)c(CCC(=O)NCC(OC)OC)c(C)n3n2)c1	none
Cn1c(CCc2nc3ccccc3[nH]2)nnc1SCC#N	none
CSc1ccc(CNC(=O)C(C)n2nc(C)c3c(C)n(-c4ccccc4)nc3c2=O)cc1 (centres undefined)	none (no result: b-catenin transl, APP transl inh, MT stabilize HCS, BaF3 tox, Ba/F3 V617F tox)
CCN(CC)CCNc1ncnc2c1[nH]c1ccc(OC)cc12	none (no result: b-catenin transl)
C/C=C(\C)CN1CCC(Oc2ccc(C(=O)NCc3ccccn3)cc2)CC1	none (no result: b-catenin transl, APP transl inh, MT stabilize HCS, BaF3 tox, Ba/F3 V617F tox)
COc1cc(C(=O)Nc2cc(C)ccn2)ccc1OCC(=O)N1CCOCC1	none (no result: b-catenin transl, APP transl inh, MT stabilize HCS, BaF3 tox, Ba/F3 V617F tox)
O=C(c1ccc(Cl)c(S(=O)(=O)N2CCCCC2)c1)N1CCCC1	none (no result: b-catenin transl, APP transl inh, MT stabilize HCS, BaF3 tox, Ba/F3 V617F tox)
CCOc1ccc(NC(=O)c2cc3c(C)nc4ccccc4c3o2)cc1	b-catenin transl 126.0, MT stabilize HCS 17.0
COc1cc(CNCc2ccccc2Cl)ccc1OCC(=O)NC1CCCCC1	none (no result: b-catenin transl, APP transl inh, MT stabilize HCS, BaF3 tox, Ba/F3 V617F tox)
Cc1ccc[n+](C(C)C(=O)c2ccc(-c3ccccc3)cc2)c1 (centres undefined)	BaF3 tox 68.7, Ba/F3 V617F tox 57.7

Assay outcomes from PubChem BioAssay.
